Assay results as given in ChEMBL document CHEMBL2069263, “Synthesis and characterization of quinoline-based thiosemicarbazones and correlation of cellular iron-binding efficacy to anti-tumor efficacy” (Bioorg Med Chem Lett, 2012).
The source made the active and inactive calls. The rule behind the calls is not given here.

Assays:
HCT-116 [1] = assay: Antiproliferative activity against human HCT116 cells expressing p53 after 72 hrs by MTT assay; assay type: functional, cell-based; conditions: HCT-116, 72 h
In short: (§1)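 Cells (SK-N-MC neuroepithelioma, HCT116 colon cancer p53+/+ or p53−/−, normal human dermal fibroblasts) were exposed to compounds for 72 h and proliferation was measured by standard methods. IC50 is reported as mean ± SD of three experiments.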

SK-N-MC [2] = assay: Antiproliferative activity against human SK-N-MC cells after 72 hrs by MTT assay; assay type: functional, cell-based; in short: as §1
SK-N-MC [3] = assay: Iron chelation activity in human SK-N-MC cells assessed as inhibition of 59Fe uptake from transferrin complex at 25 uM after 3 hrs by gamma scintillation counting relative to control; assay type: functional; parameters: scale not given: the % may be the effect or the level left
In short: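 SK-N-MC cells were incubated with 59Fe-transferrin, with or without chelator, for 3 h at 37 °C and washed 4 times with ice-cold PBS. Internalized 59Fe was taken as the pronase-resistant fraction after pronase (1 mg/mL, 30 min, 4 °C) and counted by γ-scintillation. Uptake is expressed relative to control, mean ± SD of three experiments.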

SK-N-MC [4] = assay: Iron chelation activity in human SK-N-MC cells assessed as cellular 59Fe released at 25 uM incubated for 3 hrs post 59Fe-transferrin-labeling by gamma scintillation counting; assay type: functional
In short: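 SK-N-MC cells were prelabeled with 59Fe-transferrin for 3 h at 37 °C and washed 4 times with ice-cold PBS. They were then reincubated for 3 h at 37 °C with or without chelator. Released 59Fe was counted by scintillation counting. Results are mean ± SD of three experiments.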

HCT-116 [5] = assay: Antiproliferative activity against p53-deficient human HCT116 cells after 72 hrs by MTT assay; assay type: functional, cell-based; conditions: HCT-116, 72 h; in short: as §1
NHDF = assay: Antiproliferative activity against human NHDF cells after 72 hrs by MTT assay; assay type: cell-based; in short: as §1
[6] = Therapeutic index, ratio of IC50 for human NHDF cells to IC50 for human SK-N-MC cells; assay type: cell-based; conditions: NHDF cells and SK-N-MC cells, read-out: Ratio IC50
In short: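 Ratio of NHDF IC50 to SK-N-MC IC50. Both IC50s come from anti-proliferative assays after a 72 h incubation with the chelator. Each IC50 is the mean ± SD of three experiments.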

HCT-116 [7] = assay: Antiproliferative activity against human HCT116 cells expressing p53 assessed as cell survival at 1 nM after 9 days by clonogenic assay relative to control; assay type: functional
HCT-116 [8] = assay: Antiproliferative activity against human HCT116 cells expressing p53 assessed as cell survival at 5 nM after 9 days by clonogenic assay relative to control; assay type: functional
HCT-116 [9] = assay: Antiproliferative activity against human HCT116 cells expressing p53 assessed as cell survival at 0.5 nM after 9 days by clonogenic assay relative to control; assay type: functional
HCT-116 [10] = assay: Antiproliferative activity against p53-deficient human HCT116 cells assessed as cell survival at 20 uM after 9 days by clonogenic assay relative to control; assay type: functional
HCT-116 [11] = assay: Antiproliferative activity against p53-deficient human HCT116 cells assessed as cell survival at 40 uM after 9 days by clonogenic assay relative to control; assay type: functional
HCT-116 [12] = assay: Antiproliferative activity against human HCT116 cells expressing p53 assessed as cell survival at 50 uM after 9 days by clonogenic assay relative to control; assay type: functional
HCT-116 [13] = assay: Antiproliferative activity against human HCT116 cells expressing p53 assessed as cell survival at 30 uM after 9 days by clonogenic assay relative to control; assay type: functional
HCT-116 [14] = assay: Antiproliferative activity against p53-deficient human HCT116 cells assessed as cell survival at 25 uM after 9 days by clonogenic assay relative to control; assay type: functional
HCT-116 [15] = assay: Antiproliferative activity against human HCT116 cells expressing p53 assessed as cell survival at 25 uM after 9 days by clonogenic assay relative to control; assay type: functional
HCT-116 [16] = assay: Antiproliferative activity against p53-deficient human HCT116 cells assessed as cell survival at 30 uM after 9 days by clonogenic assay relative to control; assay type: functional
HCT-116 [17] = assay: Antiproliferative activity against human HCT116 cells expressing p53 assessed as cell survival at 20 uM after 9 days by clonogenic assay relative to control; assay type: functional
HCT-116 [18] = assay: Antiproliferative activity against human HCT116 cells expressing p53 assessed as cell survival at 40 uM after 9 days by clonogenic assay relative to control; assay type: functional
HCT-116 [19] = assay: Antiproliferative activity against p53-deficient human HCT116 cells assessed as cell survival at 50 uM after 9 days by clonogenic assay relative to control; assay type: functional

| Compound | IC50 (HCT-116 [1]) | IC50 (SK-N-MC [2]) | Activity (SK-N-MC [3]) | Activity (SK-N-MC [4]) | IC50 (HCT-116 [5]) | IC50 (NHDF) | further results |
| --- | --- | --- | --- | --- | --- | --- | --- |
| CCNC(=S)N/N=C/c1ccc2cccc(O)c2n1 | 2.62 µM | > 12.5 µM | 49% | inactive | 3.15 µM | > 25 µM |  |
| CN(C)C(=S)N/N=C/c1ccc2ccccc2n1 | 4.86 µM | 0.81 µM | 49% |  | 0.37 µM | 11.7 µM | selectivity ratio [6]: 14 |
| CN(C)C(=S)NN=C(c1ccccn1)c1ccccn1 | 0.002 µM | 0.014 µM |  |  | 0.005 µM | 15.4 µM | fold change (FC) (HCT-116 [7]): 0.8541; fold change (FC) (HCT-116 [8]): 0.1922; fold change (FC) (HCT-116 [9]): 1.0629 |
| S=C(N/N=C/c1ccc2ccccc2n1)Nc1ccccc1 | 22.3 µM | > 12.5 µM |  | inactive | 21.4 µM |  |  |
| CCNC(=S)N/N=C/c1ccc2ccccc2n1 | 23.2 µM | > 12.5 µM | 49% |  | 19.6 µM |  |  |
| CN(C)C(=S)N/N=C/c1ccc2cccc(O)c2n1 | > 15 µM | 9.69 µM | 14% | 33% | 0.27 µM | 15.8 µM |  |
| CCNC(=S)N/N=C/c1c(O)ccc2cccnc12 | > 25 µM | 0.19 µM | 24% | 33% | > 25 µM | > 25 µM |  |
| Oc1ccc2cccnc2c1/C=N/NC(=S)Nc1ccccc1 | 16.3 µM | 1.63 µM | 49% |  | 18.6 µM | 14.9 µM |  |
| CN(C)C(=S)N/N=C/c1c(O)ccc2cccnc12 | 20.8 µM | 0.11 µM | 18% | 33% | > 25 µM | 14.9 µM | selectivity ratio [6]: 131 |
| CNC(=S)N/N=C/c1ccc2cccc(O)c2n1 | 1.71 µM | > 12.5 µM | 49% | inactive | 2.17 µM | > 25 µM |  |
| O=C(N/N=C/c1c(O)ccc2ccccc12)c1ccncc1 |  | 1.3 µM |  |  |  |  |  |
| CNC(=S)N/N=C/c1ccc2ccccc2n1 | > 25 µM | > 12.5 µM | 49% |  | > 25 µM |  |  |
| Oc1cccc2ccc(/C=N/NC(=S)Nc3ccccc3)nc12 | 25 µM | > 12.5 µM | 49% | inactive | 20.9 µM |  |  |
| CNC(=S)N/N=C/c1c(O)ccc2cccnc12 | > 25 µM | 0.62 µM | 45% | 33% | 8.06 µM | > 25 µM | fold change (FC) (HCT-116 [10]): 0.06; fold change (FC) (HCT-116 [11]): 0.004; fold change (FC) (HCT-116 [12]): 0; fold change (FC) (HCT-116 [13]): 0.039; fold change (FC) (HCT-116 [14]): 0.034; fold change (FC) (HCT-116 [15]): 0.041; fold change (FC) (HCT-116 [16]): 0.012; fold change (FC) (HCT-116 [17]): 0.05; fold change (FC) (HCT-116 [18]): 0.014; fold change (FC) (HCT-116 [19]): 0 |
| CN(C)C(=S)N/N=C(/c1ccccc1)c1ccccn1 |  |  |  |  |  |  | fold change (FC) (HCT-116 [7]): 0.1273; fold change (FC) (HCT-116 [9]): 0.6762 |
| CC(=O)N(O)CCCCCNC(=O)CCC(=O)N(O)CCCCCNC(=O)CCC(=O)N(O)CCCCCN [DEFEROXAMINE] |  | 12.5 µM |  |  |  |  |  |
